What was measured:
Candida albicans [1] = assay: Antifungal activity against Candida albicans isolate 12 expressing wild type 1,3-beta-glucan synthase grown on AM3 media after 48 hrs by EUCAST microdilution method; format: functional; conditions: isolate 12, 24 h, in the assay text read “after 24 hrs” for “after 48 hrs”
Outline: (§1)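 EUCAST (AFST-EUCAST) broth microdilution with caspofungin at 0.015 to 8 μg/ml final, in AM3 with glucose added to 2% final. Final inoculum was 10⁵ yeast cells/ml, with microplates prepared in batches and stored at −20°C. Plates were incubated at 35°C in humid ambient air and read spectrophotometrically after shaking at 24 h and 48 h. MIC was ≥50% growth reduction versus drug-free well; 90% end point also read at both times.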

Candida albicans [2] = assay: Antifungal activity against Candida albicans isolate 12 expressing wild type 1,3-beta-glucan synthase grown on RPMI media after 24 hrs by EUCAST microdilution method; conditions: isolate 12, 24 h
Candida albicans [3] = assay: Antifungal activity against Candida albicans isolate 9 expressing wild type 1,3-beta-glucan synthase grown on AM3 media after 48 hrs by EUCAST microdilution method; format: functional; conditions: isolate 9, 24 h, in the assay text read “after 24 hrs” for “after 48 hrs”; outline: as §1
Candida albicans [4] = assay: Antifungal activity against Candida albicans isolate 16 expressing wild type 1,3-beta-glucan synthase grown on AM3 media after 48 hrs by EUCAST microdilution method; format: functional; conditions: isolate 16, 24 h, in the assay text read “after 24 hrs” for “after 48 hrs”; outline: as §1
Candida albicans [5] = assay: Antifungal activity against Candida albicans isolate 1 expressing wild type 1,3-beta-glucan synthase grown on AM3 media after 48 hrs by EUCAST microdilution method; format: functional; conditions: isolate 1, 24 h, in the assay text read “24 hrs” for “48 hrs”; outline: as §1
Candida albicans [6] = assay: Antifungal activity against Candida albicans isolate 19 harboring 1,3-beta-glucan synthase HS1 point mutant grown on AM3 media after 24 hrs by EUCAST microdilution method; conditions: isolate 19, 24 h
Candida albicans [7] = assay: Antifungal activity against Candida albicans isolate 11 expressing wild type 1,3-beta-glucan synthase grown on AM3 media after 48 hrs by EUCAST microdilution method; format: functional; conditions: isolate 11, 24 h, in the assay text read “after 24 hrs” for “after 48 hrs”; outline: as §1
Candida albicans [8] = assay: Antifungal activity against Candida albicans isolate 17 expressing wild type 1,3-beta-glucan synthase grown on AM3 media after 48 hrs by EUCAST microdilution method; format: functional; conditions: isolate 17, 24 h, in the assay text read “after 24 hrs” for “after 48 hrs”; outline: as §1
Candida albicans [9] = assay: Antifungal activity against Candida albicans isolate 18 expressing wild type 1,3-beta-glucan synthase grown on RPMI media after 24 hrs by EUCAST microdilution method; conditions: isolate 18, 24 h
Candida albicans [10] = assay: Antifungal activity against Candida albicans isolate 13 expressing wild type 1,3-beta-glucan synthase grown on AM3 media after 48 hrs by EUCAST microdilution method; format: functional; conditions: isolate 13, 24 h, in the assay text read “after 24 hrs” for “after 48 hrs”; outline: as §1

Measured: MIC

CC[C@H](C)C[C@H](C)CCCCCCCCC(=O)N[C@H]1C[C@@H](O)[C@@H](NCCN)NC(=O)[C@@H]2[C@@H](O)CCN2C(=O)[C@H]([C@H](O)CCN)NC(=O)[C@H]([C@H](O)[C@@H](O)c2ccc(O)cc2)NC(=O)[C@@H]2C[C@@H](O)CN2C(=O)[C@H]([C@@H](C)O)NC1=O [CASPOFUNGIN]
1 µg/mL: Candida albicans [9]
0.5 µg/mL: Candida albicans [2] | Candida albicans [6]
0.03 µg/mL: all other assays above
